From ChEMBL document CHEMBL3414458, “Discovery of novel 2,5-dioxoimidazolidine-based P2X(7) receptor antagonists as constrained analogues of KN62” (J Med Chem, 2015)
The source made the active and inactive calls. The rule behind the calls is not given here.

How the values were obtained:
P2X purinoceptor 7 [1] = molecular target: T1, P2X purinoceptor 7 (Homo sapiens, UniProt Q99572); test: Antagonist activity at human P2X7 receptor
T1 sequence (Q99572 whole entry): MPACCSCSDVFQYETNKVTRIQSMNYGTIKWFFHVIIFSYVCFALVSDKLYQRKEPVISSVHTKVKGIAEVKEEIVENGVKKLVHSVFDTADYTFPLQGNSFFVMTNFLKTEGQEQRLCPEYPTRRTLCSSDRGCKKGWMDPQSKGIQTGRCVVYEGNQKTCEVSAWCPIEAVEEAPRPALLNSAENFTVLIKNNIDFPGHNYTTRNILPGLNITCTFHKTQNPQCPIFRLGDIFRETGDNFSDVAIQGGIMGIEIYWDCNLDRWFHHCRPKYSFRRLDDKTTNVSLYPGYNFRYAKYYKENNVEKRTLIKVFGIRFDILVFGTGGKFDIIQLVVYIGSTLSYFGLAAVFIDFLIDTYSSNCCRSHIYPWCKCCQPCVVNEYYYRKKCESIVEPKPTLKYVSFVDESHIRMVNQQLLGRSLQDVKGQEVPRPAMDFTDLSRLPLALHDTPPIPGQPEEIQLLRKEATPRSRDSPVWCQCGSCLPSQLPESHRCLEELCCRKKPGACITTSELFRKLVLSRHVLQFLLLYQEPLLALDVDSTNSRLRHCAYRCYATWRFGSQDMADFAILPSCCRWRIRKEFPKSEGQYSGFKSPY

P2X purinoceptor 7 [2] = molecular target: T2, P2X purinoceptor 7 (Mus musculus, UniProt Q9Z1M0); test: Antagonist activity at P2X7 receptor in LPS-primed mouse J774.A1 cells assessed as inhibition of ATP-induced IL-1beta release after 30 mins by ELISA; format: cell-based
T2 sequence (Q9Z1M0 whole entry): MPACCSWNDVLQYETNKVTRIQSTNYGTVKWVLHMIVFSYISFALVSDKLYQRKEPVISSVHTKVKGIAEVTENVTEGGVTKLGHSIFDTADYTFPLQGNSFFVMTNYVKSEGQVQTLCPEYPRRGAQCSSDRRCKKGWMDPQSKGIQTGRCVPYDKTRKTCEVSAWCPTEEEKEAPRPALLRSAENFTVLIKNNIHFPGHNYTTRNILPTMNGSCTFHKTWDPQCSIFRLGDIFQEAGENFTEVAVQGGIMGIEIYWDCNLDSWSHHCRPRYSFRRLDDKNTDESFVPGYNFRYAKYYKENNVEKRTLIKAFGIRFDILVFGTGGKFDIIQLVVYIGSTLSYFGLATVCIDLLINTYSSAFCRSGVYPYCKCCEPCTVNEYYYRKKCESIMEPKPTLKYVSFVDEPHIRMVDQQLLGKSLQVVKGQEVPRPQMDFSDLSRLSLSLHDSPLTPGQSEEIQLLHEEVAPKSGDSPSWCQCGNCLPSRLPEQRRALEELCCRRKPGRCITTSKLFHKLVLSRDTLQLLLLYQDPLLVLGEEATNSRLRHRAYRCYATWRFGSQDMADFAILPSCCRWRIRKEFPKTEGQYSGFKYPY
Summary of the method: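 J774.A1 mouse cells stimulated with 5 mM ATP; IL-1β release measured, with IC50 taken from concentration-response data.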

P2X purinoceptor 7 [3] = molecular target: T1, P2X purinoceptor 7; test: Antagonist activity at recombinant human P2X7 receptor expressed in HEK293 cells assessed as inhibition of BzATP-induced intracellular ethidium bromide uptake after 2 hrs by fluorescence assay; format: cell-based
Summary of the method: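 Human HEK293 cells stably expressing recombinant human P2X7; ethidium accumulation stimulated by BzATP was measured.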

P2X purinoceptor 7 [4] = molecular target: T1, P2X purinoceptor 7; test: Antagonist activity at P2X7 receptor in LPS/IFN-gamma-differentiated human THP1 cells assessed as inhibition of BzATP-induced IL-1beta release preincubated for 30 mins followed by BzATP induction measured after 30 mins by ELISA; format: cell-based, THP-1
Summary of the method: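 Human THP-1 monocytes, LPS-primed, stimulated with BzATP; IL-1β release measured by ELISA. Active compounds were screened at 1 µM, and full concentration-response curves were run to obtain IC50.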

[5] = AUClast in rat at 10 mg/kg, ip; format: ADME, organism-based; parameters: time 0 - last, dose 10 mg/kg, route intraperitoneal; settings: plasma
Summary of the method: (§1)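 Rats were dosed with the test agent intraperitoneally or by intravenous injection. Drug levels were followed in plasma over time after dosing. Intravenous and intraperitoneal exposures were compared to give absolute bioavailability.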

[6] = Cmax in rat at 10 mg/kg, ip; format: ADME, organism-based; parameters: dose 10 mg/kg, route intraperitoneal; settings: in vivo
Summary of the method: (§2)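 Rats dosed 10 mg/kg intraperitoneally; plasma concentrations were measured, and absolute bioavailability was calculated relative to intravenous dosing.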

[7] = Half life in rat at 10 mg/kg, ip; format: ADME, organism-based; parameters: dose 10 mg/kg, route intraperitoneal; settings: in vivo
[8] = Bioavailability in rat at 10 mg/kg, ip; format: ADME, organism-based; settings: in vivo; summary of the method: as §2
[9] = AUClast in rat at 20 mg/kg, iv; format: ADME, organism-based; parameters: time 0 - last, dose 20 mg/kg, route intravenous; settings: plasma; summary of the method: as §1
[10] = Terminal half life in rat at 20 mg/kg, iv; format: ADME, organism-based; parameters: dose 20 mg/kg, route intravenous; settings: in vivo, read-out: beta t1/2
Summary of the method: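 Rats dosed intravenously; mean terminal half-life was derived from the plasma concentration decline.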

[11] = molecular target: T3, P2X purinoceptor 7 (Homo sapiens) (UniProt Q99572); test: Antagonist activity at recombinant human P2X7 receptor expressed in HEK293 cells assessed as inhibition of BzATP-induced intracellular ethidium bromide uptake at 10 uM after 2 hrs by fluorescence assay; format: cell-based
T3 sequence (whole entry): T1 sequence (Q99572 whole entry)

[12] = molecular target: T4, P2X purinoceptor 7 (Rattus norvegicus) (UniProt Q64663); test: Antagonist activity at P2X7 receptor in neuropathic rat dorsal horn assessed as inhibition of long term potentiation-induced neropathic pain at 20 uM relative to control; settings: Dorsal horn of spinal cord
T4 sequence (whole entry): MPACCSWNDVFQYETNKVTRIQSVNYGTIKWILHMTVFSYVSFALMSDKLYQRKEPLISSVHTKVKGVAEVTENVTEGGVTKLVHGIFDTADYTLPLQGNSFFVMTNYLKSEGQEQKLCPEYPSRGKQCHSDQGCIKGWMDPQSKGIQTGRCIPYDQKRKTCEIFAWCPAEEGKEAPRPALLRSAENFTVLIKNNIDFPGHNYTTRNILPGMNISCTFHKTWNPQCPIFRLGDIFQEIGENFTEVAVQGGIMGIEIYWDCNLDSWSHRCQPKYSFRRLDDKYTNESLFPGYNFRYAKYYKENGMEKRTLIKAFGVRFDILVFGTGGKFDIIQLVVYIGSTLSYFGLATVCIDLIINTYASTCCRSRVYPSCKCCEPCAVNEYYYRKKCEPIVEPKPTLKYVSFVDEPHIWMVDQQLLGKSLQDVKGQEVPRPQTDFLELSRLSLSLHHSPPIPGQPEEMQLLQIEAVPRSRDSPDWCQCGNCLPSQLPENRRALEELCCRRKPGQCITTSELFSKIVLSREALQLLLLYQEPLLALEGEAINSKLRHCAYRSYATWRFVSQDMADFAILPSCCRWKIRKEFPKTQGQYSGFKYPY
Summary of the method: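 Ex vivo spinal cord preparation: LTP-induced pain signalling recorded in the dorsal horn of neuropathic rats. Pregabalin served as the positive control.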

Question: Which IC50 (P2X purinoceptor 7 [1]) does the source give for `CC(C)(C)OC(=O)N1CCN(C(=O)[C@H](Cc2ccc(OS(=O)(=O)c3cccc4cnccc34)cc2)NS(=O)(=O)c2cccc3cnccc23)CC1` here?
Answer: 0.041 µM

Question: For `O=C(NCC12CC3CC(CC(C3)C1)C2)c1cc(CCCNCCCO)ccc1Cl`, which IC50 (P2X purinoceptor 7 [2]) is on record?
Answer: > 60 µM

Question: With `O=C(N[C@@H](Cc1ccc(OS(=O)(=O)c2ccc([N+](=O)[O-])cc2)cc1)C(=O)N1CCN(C(=O)c2ccccc2)CC1)OCc1ccccc1` as the compound, how does the IC50 (P2X purinoceptor 7 [1]) read?
Answer: 0.034 µM

Question: Which results are given for `O=C1NC(=O)N(C2CCN(C(=O)c3ccc(Cl)c(C(F)(F)F)c3)CC2)C1Cc1ccc(OS(=O)(=O)c2cccc3cnccc23)cc1` (racemic)?
Answer: IC50 (P2X purinoceptor 7 [3]): 0.07 µM; IC50 (P2X purinoceptor 7 [4]): 0.05 µM; IC50 (P2X purinoceptor 7 [2]): 11.8 µM; AUC(0-t) [5]: 1.52 µg·h/mL; Cmax [6]: 0.4 µg/mL; half-life [7]: 2.15 h; bioavailability [8]: 86%; AUC(0-t) [9]: 3.53 µg·h/mL; half-life [10]: 1.29 h

Question: With `O=C1NC(=O)N(C2CCN(C(=O)C34CC5CC(CC(C5)C3)C4)CC2)C1c1ccc(OS(=O)(=O)c2cccc3cnccc23)cc1` (racemic) as the compound, how does the inhibition [11] read?
Answer: 48%

Question: Which IC50 (P2X purinoceptor 7 [1]) does the source give for `O=C([C@@H]1Cc2ccc(OS(=O)(=O)c3cccc4cnccc34)cc2CN1S(=O)(=O)c1cccc2cnccc12)N1CCN(c2ccccc2)CC1` here?
Answer: < 1 µM

Question: Which inhibition [11] does the source give for `O=C1NC(=O)N(C2CCNCC2)C1Cc1ccc(OS(=O)(=O)c2cccc3cnccc23)cc1` (racemic) here?
Answer: inactive

Question: Which inhibition [12] does the source give for `CC(C)C[C@H](CN)CC(=O)O` here?
Answer: 31%
